Measurements from ChEMBL document CHEMBL1921785, “Exploration of in vitro time point quantitative evaluation of newly synthesized benzimidazole and benzothiazole derivatives as potential antibacterial agents” (2011).

Assays:
Assay type in all cases: functional
[1] = test system: Shigella dysenteriae; test: Antibacterial activity against Shigella dysenteriae assessed as zone of growth inhibition at 0.2 mg/ml after 18 to 24 hrs by Kirby-Bauer agar diffusion method; details: read-out: DIZ
[2] = test system: Staphylococcus aureus; test: Antibacterial activity against Staphylococcus aureus MTCC 3160 assessed as zone of growth inhibition at 0.2 mg/ml after 18 to 24 hrs by Kirby-Bauer agar diffusion method; details: read-out: DIZ
Method in brief: (§1)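 Kirby-Bauer disc diffusion on Mueller-Hinton agar, following CLSI 2007 guidelines, with ciprofloxacin as reference drug. Read-out is the diameter of the zone of growth inhibition in mm.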

[3] = test system: Bacillus cereus; test: Antibacterial activity against Bacillus cereus MTCC 430 assessed as zone of growth inhibition at 0.2 mg/ml after 18 to 24 hrs by Kirby-Bauer agar diffusion method; details: read-out: DIZ; method in brief: as §1
[4] = test system: Bacillus cereus; test: Bactericidal activity against Bacillus cereus MTCC 430 assessed as log reduction in bacterial count at 0.2 mg/mL up to 48 hrs by time-kill assay
Method in brief: (§2)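 Time-kill by pour plate. Overnight 37 °C cultures in Mueller-Hinton broth were dosed at about 0.2 mg/mL and incubated at 37 °C for up to 72 h, with broth replenished every 24 h. Samples were taken over time, serially diluted, and pour-plated on MHA at 37 °C for 18–24 h. Colonies were counted as CFU/ml against untreated culture controls.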

[5] = test system: Staphylococcus aureus; test: Bactericidal activity against Staphylococcus aureus MTCC 3160 assessed as time required to complete extermination of bacteria at 0.2 mg/mL by time-kill assay; method in brief: as §2
[6] = test system: Vibrio cholerae; test: Antibacterial activity against Vibrio cholerae MTCC 3904 assessed as zone of growth inhibition at 0.2 mg/ml after 18 to 24 hrs by Kirby-Bauer agar diffusion method; details: read-out: DIZ
[7] = test system: Escherichia coli; test: Antibacterial activity against Escherichia coli MTCC 1610 assessed as zone of growth inhibition at 0.2 mg/ml after 18 to 24 hrs by Kirby-Bauer agar diffusion method; details: read-out: DIZ; method in brief: as §1
[8] = test system: Vibrio cholerae; test: Bactericidal activity against Vibrio cholerae MTCC 3904 assessed as time required to complete extermination of bacteria at 0.2 mg/mL by time-kill assay
[9] = test system: Bacillus cereus; test: Bactericidal activity against Bacillus cereus MTCC 430 assessed as time required to complete extermination of bacteria at 0.2 mg/mL by time-kill assay; method in brief: as §2
[10] = test system: Escherichia coli; test: Bactericidal activity against Escherichia coli MTCC 1610 assessed as time required to complete extermination of bacteria at 0.2 mg/mL by time-kill assay; method in brief: as §2
[11] = test system: Shigella dysenteriae; test: Bactericidal activity against Shigella dysenteriae assessed as time required to complete extermination of bacteria at 0.2 mg/mL by time-kill assay
[12] = test system: Vibrio cholerae; test: Bactericidal activity against Vibrio cholerae MTCC 3904 assessed as time required to complete extermination of bacteria by time-kill assay
[13] = test system: Vibrio cholerae; test: Antibacterial activity against Vibrio cholerae MTCC 3904 assessed as zone of growth inhibition after 18 to 24 hrs by Kirby-Bauer agar diffusion method
[14] = test system: Shigella dysenteriae; test: Antibacterial activity against Shigella dysenteriae assessed as zone of growth inhibition at after 18 to 24 hrs by Kirby-Bauer agar diffusion method
[15] = test system: Bacillus cereus; test: Antibacterial activity against Bacillus cereus MTCC 430 assessed as zone of growth inhibition after 18 to 24 hrs by Kirby-Bauer agar diffusion method; method in brief: as §1
[16] = test system: Shigella dysenteriae; test: Bactericidal activity against Shigella dysenteriae assessed as time required to complete extermination of bacteria by time-kill assay
[17] = test system: Bacillus cereus; test: Bactericidal activity against Bacillus cereus MTCC 430 assessed as time required to complete extermination of bacteria by time-kill assay; method in brief: as §2
[18] = test system: Staphylococcus aureus; test: Bactericidal activity against Staphylococcus aureus MTCC 3160 assessed as time required to complete extermination of bacteria by time-kill assay; method in brief: as §2

SMILES | zone of inhibition at 200 µg/mL [1] | zone of inhibition at 200 µg/mL [2] | zone of inhibition at 200 µg/mL [3] | zone of inhibition at 200 µg/mL [6] | further results
CC(C)c1ccc(-c2nc3ccccc3s2)cc1 | 15 mm | 13 mm | 20 mm | – | log reduction in bacterial count [4]: 3; Time [5]: <48 h
c1coc(Cn2c(-c3ccco3)nc3ccccc32)c1 | 12 mm | 10 mm | – | 13 mm | Time [5]: <48 h
CCOc1cc(Cn2c(-c3ccc(O)c(OCC)c3)nc3ccccc32)ccc1O | – | 23 mm | – | – | zone of inhibition at 200 µg/mL [7]: 14 mm; Time [5]: <24 h
Oc1ccc(Cn2c(-c3ccc(O)cc3)nc3ccccc32)cc1 | 11 mm | – | – | – | –
COc1cc(-c2nc3ccccc3s2)cc(OC)c1OC | 23 mm | – | – | – | –
CCOc1ccc(-c2nc3ccccc3s2)cc1 | 16 mm | 16 mm | 22 mm | 15 mm | zone of inhibition at 200 µg/mL [7]: 12 mm; log reduction in bacterial count [4]: 3; Time [5]: <48 h
c1ccc(Cn2c(-c3ccccc3)nc3ccccc32)cc1 | 23 mm | 10 mm | 22 mm | 33 mm | zone of inhibition at 200 µg/mL [7]: 19 mm; log reduction in bacterial count [4]: 3; Time [8]: <24 h
Cc1ccc(Cn2c(-c3ccc(C)cc3)nc3ccccc32)cc1 | 13 mm | 12 mm | – | 18 mm | –
CN(C)c1ccc(Cn2c(-c3ccc(N(C)C)cc3)nc3ccccc32)cc1 | 16 mm | 11 mm | – | 17 mm | –
CC(C)(C)c1ccc(Cn2c(-c3ccc(C(C)(C)C)cc3)nc3ccccc32)cc1 | 13 mm | – | 12 mm | 21 mm | zone of inhibition at 200 µg/mL [7]: 17 mm
Oc1ccc(Br)cc1Cn1c(-c2cc(Br)ccc2O)nc2ccccc21 | – | – | 33 mm | – | zone of inhibition at 200 µg/mL [7]: 17 mm; Time [9]: <24 h
Fc1ccc(Cn2c(-c3ccc(F)cc3)nc3ccccc32)cc1 | – | 10 mm | 18 mm | – | –
FC(F)(F)Oc1ccc(Cn2c(-c3ccc(OC(F)(F)F)cc3)nc3ccccc32)cc1 | 11 mm | 10 mm | – | 23 mm | Time [5]: <48 h; Time [8]: <24 h
Clc1ccc(Cn2c(-c3ccc(Cl)c(Cl)c3)nc3ccccc32)cc1Cl | 11 mm | – | – | – | –
C(=C/c1nc2ccccc2n1C/C=C/c1ccccc1)/c1ccccc1 | – | – | 14 mm | 11 mm | –
CCCCCCCn1c(CCCCCC)nc2ccccc21 | 21 mm | 12 mm | 15 mm | 16 mm | –
O=[N+]([O-])c1cccc(Cn2c(-c3cccc([N+](=O)[O-])c3)nc3ccccc32)c1 | – | 10 mm | – | 13 mm | –
FC(F)(F)c1ccc(Cn2c(-c3ccc(C(F)(F)F)cc3)nc3ccccc32)cc1 | 19 mm | 22 mm | – | 13 mm | zone of inhibition at 200 µg/mL [7]: 22 mm; Time [10]: <48 h
Brc1ccc(Cn2c(-c3ccc(Br)cc3)nc3ccccc32)cc1 | 13 mm | – | 15 mm | 16 mm | –
CCc1ccccc1-c1nc2ccccc2s1 | 35 mm | 13 mm | 21 mm | 16 mm | zone of inhibition at 200 µg/mL [7]: 11 mm; log reduction in bacterial count [4]: 3; Time [11]: 72 h
CCOc1ccc(-c2nc3ccccc3s2)cc1OC | 15 mm | 12 mm | – | 16 mm | –
COc1ccc(Br)cc1-c1nc2ccccc2s1 | – | 12 mm | 21 mm | 17 mm | –
O=[N+]([O-])c1ccc(-c2nc3ccccc3s2)cc1 | 13 mm | – | 14 mm | – | –
Oc1ccc(-c2nc3ccccc3s2)cc1 | – | – | 19 mm | 18 mm | Time [9]: <24 h
O=C(O)c1cn(C2CC2)c2cc(N3CCNCC3)c(F)cc2c1=O [CIPROFLOXACIN] | – | – | – | – | Time [12]: 48 h; diameter of the inhibition zone (DIZ) [13]: 24 mm; diameter of the inhibition zone (DIZ) [14]: 14 mm; diameter of the inhibition zone (DIZ) [15]: 14 mm; Time [16]: <72 h; Time [17]: 48 h; Time [18]: 48 h
